# Experimental data published in PMC5028098 (International Journal of Nanomedicine, 2016).
# What was measured:
# Assay type in all cases: cell-based, human
# MMP9 = test: Western blot of MMP9 in HUVECs incubated with TCM; settings: TCM 24 hours, decreased to a greater extent than MMP2 for HBP
# How it was run: (§1)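 HUVECs (2×10^5) were grown to 90% confluence, starved 12 h in 2% serum, then incubated 24 h with conditioned medium from MDA-MB231 cells treated with graded test-peptide concentrations. Cells were lysed on ice. Equal protein (40 μg, Bradford) was run on 10% SDS-PAGE and blotted to nitrocellulose. Primary antibody incubation was 4 h at 4°C, followed by HRP anti-rabbit IgG (1:2,000). Bands were quantified by densitometry relative to untreated-medium control; three experiments, mean ± SD.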
# MMP2 = test: Western blot of MMP2 in HUVECs incubated with TCM; settings: TCM 24 hours, dose-dependent for HBP
# How it was run: as §1
# HUVECs = test: Transwell migration; settings: HUVECs in TCM from treated MDA-MB231 cells, dose-dependent for HBP
substance,measurement,setting,value
VEGF,expression of MMP9 in HUVECs,MMP9,not affected
same,expression of MMP2 in HUVECs,MMP2,not affected
same,effect on migration / number of invasive ECs,HUVECs,no inhibitory effect
